Reference: ChEMBL document CHEMBL4261600 (Eur J Med Chem, 2018)

Columns and labels:
[1] = Half life in mouse at 10 mg/kg, po by LC-MS/MS analysis; assay type: ADME, organism-based; details: in vivo
[2] = target: Cyclin-dependent kinase 11B (Homo sapiens, UniProt P21127); assay: Binding affinity to wild-type human partial length CDC2L1 (P353 to G692 residues) expressed in bacterial expression system assessed as remaining unbound target protein level at 1000 nM by Kinomescan method relative to control
Procedure, shortened: (§1)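 Profiled in a KINOMEscan binding panel with the inhibitor at a single concentration of 1 μM. Binding to each kinase was read out as percent of control, relative to a DMSO control. Strong binders were defined as those with a percent control value below 1.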

[3] = target: Casein kinase I isoform epsilon (Homo sapiens) (UniProt P49674); assay: Binding affinity to wild-type human full length CSNK1E (M1 to K416 residues) expressed in bacterial expression system assessed as remaining unbound target protein level at 1000 nM by Kinomescan method relative to control
Procedure, shortened: (§2)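 Single-point competition binding screen across a panel of 468 kinases and mutants, with the inhibitor at 1 μM. Binding is read out as percent of a DMSO control, and targets below 1 percent control were classed as strong binders.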

[4] = target: Casein kinase I isoform gamma-3 (Homo sapiens) (UniProt Q9Y6M4); assay: Binding affinity to wild-type human full length CSNK1G3 (M1 to K447 residues) expressed in bacterial expression system assessed as remaining unbound target protein level at 1000 nM by Kinomescan method relative to control; procedure, shortened: as §2
[5] = tested on: Epidermal growth factor receptor (Homo sapiens), P00533 [L858R]; assay: Binding affinity to human partial length EGFR L858R mutant (R669 to V1011 residues) expressed in bacterial expression system assessed as remaining unbound target protein level at 1000 nM by Kinomescan method relative to control
Procedure, shortened: (§3)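 KINOMEscan competition-binding profiling across the panel of 468 kinases and mutants, with inhibitor tested at 1 μM. Binding is expressed as percent of control, with DMSO as the reference control.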

[6] = target: Ephrin type-B receptor 4 (Homo sapiens) (UniProt P54760); assay: Binding affinity to wild-type human partial length EPHB4 (H585 to G892 residues) expressed in bacterial expression system assessed as remaining unbound target protein level at 1000 nM by Kinomescan method relative to control
Procedure, shortened: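 KINOMEscan binding panel of 468 kinases/mutants. Inhibitor was tested at a single concentration of 1 μM. Binding is reported as percent of control, defined relative to a DMSO control.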

[7] = tested on: Receptor-type tyrosine-protein kinase FLT3 (Homo sapiens), P36888 [UNDEFINED MUTATION]; assay: Binding affinity to human partial length FLT3 ITD/F691L double mutant expressed in bacterial expression system assessed as remaining unbound target protein level at 1000 nM by Kinomescan method relative to control; procedure, shortened: as §3
[8] = target: G protein-coupled receptor kinase 4 (Homo sapiens) (UniProt P32298); assay: Binding affinity to wild-type human full length GRK4 (M1 to C578 residues) expressed in bacterial expression system assessed as remaining unbound target protein level at 1000 nM by Kinomescan method relative to control; procedure, shortened: as §2
[9] = target: Homeodomain-interacting protein kinase 1 (Homo sapiens) (UniProt Q86Z02); assay: Binding affinity to wild-type human partial length HIPK1 (M146 to I555 residues) expressed in mammalian expression system assessed as remaining unbound target protein level at 1000 nM by Kinomescan method relative to control
[10] = target: Mitogen-activated protein kinase kinase kinase 1 (Homo sapiens) (UniProt Q13233); assay: Binding affinity to wild-type human partial length MAP3K1 (L1202 to W1512 residues) expressed in mammalian expression system assessed as remaining unbound target protein level at 1000 nM by Kinomescan method relative to control
[11] = target: Serine/threonine-protein kinase Nek1 (Homo sapiens) (UniProt Q96PY6); assay: Binding affinity to wild-type human partial length NEK1 (M1 to K278 residues) expressed in bacterial expression system assessed as remaining unbound target protein level at 1000 nM by Kinomescan method relative to control
[12] = target: Serine/threonine-protein kinase OSR1 (Homo sapiens) (UniProt O95747); assay: Binding affinity to wild-type human full length OSR1 (M1 to S527 residues) expressed in mammalian expression system assessed as remaining unbound target protein level at 1000 nM by Kinomescan method relative to control; procedure, shortened: as §2
[13] = target: Cyclin-dependent kinase 15 (Homo sapiens) (UniProt Q96Q40); assay: Binding affinity to wild-type human full length PFTAIRE2 (M1 to W384 residues) expressed in bacterial expression system assessed as remaining unbound target protein level at 1000 nM by Kinomescan method relative to control
Procedure, shortened: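 KINOMEscan competition binding profile across a panel of 468 kinases and mutants, with the inhibitor tested at a single concentration of 1 μM. Binding is reported as percent of control, meaning signal relative to a DMSO control.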

[14] = target: Phosphatidylinositol 4,5-bisphosphate 3-kinase catalytic subunit alpha isoform (Homo sapiens) (UniProt P42336); assay: Binding affinity to wild-type human partial length PIK3CA (R108 to N1068 residues) expressed in mammalian expression system assessed as remaining unbound target protein level at 1000 nM by Kinomescan method relative to control
[15] = target: 1-phosphatidylinositol 3-phosphate 5-kinase (Homo sapiens) (UniProt Q9Y2I7); assay: Binding affinity to wild-type human partial length PIKFYVE (F1512 to C2098 residues) expressed in mammalian expression system assessed as remaining unbound target protein level at 1000 nM by Kinomescan method relative to control
[16] = target: cAMP-dependent protein kinase catalytic subunit beta (Homo sapiens) (UniProt P22694); assay: Binding affinity to wild-type human full length PKAC-beta (M1 to F351 residues) expressed in bacterial expression system assessed as remaining unbound target protein level at 1000 nM by Kinomescan method relative to control; procedure, shortened: as §1
[17] = target: Protein kinase C iota type (Homo sapiens) (UniProt P41743); assay: Binding affinity to wild-type human partial length PRKCI (H215 to V587 residues) expressed in mammalian expression system assessed as remaining unbound target protein level at 1000 nM by Kinomescan method relative to control
[18] = target: NUAK family SNF1-like kinase 2 (Homo sapiens) (UniProt Q9H093); assay: Binding affinity to wild-type human partial length SNARK (P22 to A333 residues) expressed in mammalian expression system assessed as remaining unbound target protein level at 1000 nM by Kinomescan method relative to control
[19] = target: Cyclin-dependent kinase 5/CDK5 activator 1 (Homo sapiens, UniProt Q00535); assay: Inhibition of recombinant full length His/GST-tagged human CDK5/p25 expressed in baculovirus expression system
[20] = target: Cyclin-Y/Cyclin-dependent kinase 16 (Homo sapiens, UniProt Q00536); assay: Inhibition of recombinant GST-tagged inactive state of human CDK16 (108 to end residues)/cyclin Y (2 to end residues); assay type: protein-complex assay
[21] = tested on: Mitogen-activated protein kinase kinase kinase 12 (DLK); assay: Binding affinity to wild-type human full length DLK (M1 to P859 residues) expressed in mammalian expression system assessed as remaining unbound target protein level at 1000 nM by Kinomescan method relative to control

Sequence of Serine/threonine-protein kinase OSR1 (Homo sapiens) (O95747 2-527 limits assumed): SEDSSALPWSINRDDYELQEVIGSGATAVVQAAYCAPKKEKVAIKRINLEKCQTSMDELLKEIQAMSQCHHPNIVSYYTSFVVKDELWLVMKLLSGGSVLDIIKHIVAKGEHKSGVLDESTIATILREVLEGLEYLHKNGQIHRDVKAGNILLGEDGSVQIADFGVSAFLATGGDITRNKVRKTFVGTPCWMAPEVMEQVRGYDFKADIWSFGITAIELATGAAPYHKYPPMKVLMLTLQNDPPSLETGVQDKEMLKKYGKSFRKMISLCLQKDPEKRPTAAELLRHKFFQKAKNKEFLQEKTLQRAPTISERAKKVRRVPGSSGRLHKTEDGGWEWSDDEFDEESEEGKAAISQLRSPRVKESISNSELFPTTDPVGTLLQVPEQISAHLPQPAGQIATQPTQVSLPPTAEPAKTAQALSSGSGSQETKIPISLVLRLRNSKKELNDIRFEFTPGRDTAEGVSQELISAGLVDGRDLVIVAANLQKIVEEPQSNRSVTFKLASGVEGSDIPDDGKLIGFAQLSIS
Sequence of Casein kinase I isoform epsilon (Homo sapiens) (P49674 whole entry, looked up, the tested form may be a part, canonical isoform): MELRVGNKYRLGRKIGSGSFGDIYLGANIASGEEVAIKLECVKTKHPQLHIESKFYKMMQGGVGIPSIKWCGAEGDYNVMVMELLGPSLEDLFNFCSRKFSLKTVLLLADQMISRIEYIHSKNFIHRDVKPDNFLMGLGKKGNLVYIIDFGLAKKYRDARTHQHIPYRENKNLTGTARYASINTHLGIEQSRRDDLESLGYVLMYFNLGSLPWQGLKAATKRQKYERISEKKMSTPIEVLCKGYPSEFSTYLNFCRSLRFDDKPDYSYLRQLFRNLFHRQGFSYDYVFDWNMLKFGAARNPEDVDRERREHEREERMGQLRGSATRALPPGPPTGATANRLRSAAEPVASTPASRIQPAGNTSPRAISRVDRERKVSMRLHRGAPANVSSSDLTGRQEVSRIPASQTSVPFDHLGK
Sequence of 1-phosphatidylinositol 3-phosphate 5-kinase (Homo sapiens) (Q9Y2I7 whole entry, the tested form may be a part): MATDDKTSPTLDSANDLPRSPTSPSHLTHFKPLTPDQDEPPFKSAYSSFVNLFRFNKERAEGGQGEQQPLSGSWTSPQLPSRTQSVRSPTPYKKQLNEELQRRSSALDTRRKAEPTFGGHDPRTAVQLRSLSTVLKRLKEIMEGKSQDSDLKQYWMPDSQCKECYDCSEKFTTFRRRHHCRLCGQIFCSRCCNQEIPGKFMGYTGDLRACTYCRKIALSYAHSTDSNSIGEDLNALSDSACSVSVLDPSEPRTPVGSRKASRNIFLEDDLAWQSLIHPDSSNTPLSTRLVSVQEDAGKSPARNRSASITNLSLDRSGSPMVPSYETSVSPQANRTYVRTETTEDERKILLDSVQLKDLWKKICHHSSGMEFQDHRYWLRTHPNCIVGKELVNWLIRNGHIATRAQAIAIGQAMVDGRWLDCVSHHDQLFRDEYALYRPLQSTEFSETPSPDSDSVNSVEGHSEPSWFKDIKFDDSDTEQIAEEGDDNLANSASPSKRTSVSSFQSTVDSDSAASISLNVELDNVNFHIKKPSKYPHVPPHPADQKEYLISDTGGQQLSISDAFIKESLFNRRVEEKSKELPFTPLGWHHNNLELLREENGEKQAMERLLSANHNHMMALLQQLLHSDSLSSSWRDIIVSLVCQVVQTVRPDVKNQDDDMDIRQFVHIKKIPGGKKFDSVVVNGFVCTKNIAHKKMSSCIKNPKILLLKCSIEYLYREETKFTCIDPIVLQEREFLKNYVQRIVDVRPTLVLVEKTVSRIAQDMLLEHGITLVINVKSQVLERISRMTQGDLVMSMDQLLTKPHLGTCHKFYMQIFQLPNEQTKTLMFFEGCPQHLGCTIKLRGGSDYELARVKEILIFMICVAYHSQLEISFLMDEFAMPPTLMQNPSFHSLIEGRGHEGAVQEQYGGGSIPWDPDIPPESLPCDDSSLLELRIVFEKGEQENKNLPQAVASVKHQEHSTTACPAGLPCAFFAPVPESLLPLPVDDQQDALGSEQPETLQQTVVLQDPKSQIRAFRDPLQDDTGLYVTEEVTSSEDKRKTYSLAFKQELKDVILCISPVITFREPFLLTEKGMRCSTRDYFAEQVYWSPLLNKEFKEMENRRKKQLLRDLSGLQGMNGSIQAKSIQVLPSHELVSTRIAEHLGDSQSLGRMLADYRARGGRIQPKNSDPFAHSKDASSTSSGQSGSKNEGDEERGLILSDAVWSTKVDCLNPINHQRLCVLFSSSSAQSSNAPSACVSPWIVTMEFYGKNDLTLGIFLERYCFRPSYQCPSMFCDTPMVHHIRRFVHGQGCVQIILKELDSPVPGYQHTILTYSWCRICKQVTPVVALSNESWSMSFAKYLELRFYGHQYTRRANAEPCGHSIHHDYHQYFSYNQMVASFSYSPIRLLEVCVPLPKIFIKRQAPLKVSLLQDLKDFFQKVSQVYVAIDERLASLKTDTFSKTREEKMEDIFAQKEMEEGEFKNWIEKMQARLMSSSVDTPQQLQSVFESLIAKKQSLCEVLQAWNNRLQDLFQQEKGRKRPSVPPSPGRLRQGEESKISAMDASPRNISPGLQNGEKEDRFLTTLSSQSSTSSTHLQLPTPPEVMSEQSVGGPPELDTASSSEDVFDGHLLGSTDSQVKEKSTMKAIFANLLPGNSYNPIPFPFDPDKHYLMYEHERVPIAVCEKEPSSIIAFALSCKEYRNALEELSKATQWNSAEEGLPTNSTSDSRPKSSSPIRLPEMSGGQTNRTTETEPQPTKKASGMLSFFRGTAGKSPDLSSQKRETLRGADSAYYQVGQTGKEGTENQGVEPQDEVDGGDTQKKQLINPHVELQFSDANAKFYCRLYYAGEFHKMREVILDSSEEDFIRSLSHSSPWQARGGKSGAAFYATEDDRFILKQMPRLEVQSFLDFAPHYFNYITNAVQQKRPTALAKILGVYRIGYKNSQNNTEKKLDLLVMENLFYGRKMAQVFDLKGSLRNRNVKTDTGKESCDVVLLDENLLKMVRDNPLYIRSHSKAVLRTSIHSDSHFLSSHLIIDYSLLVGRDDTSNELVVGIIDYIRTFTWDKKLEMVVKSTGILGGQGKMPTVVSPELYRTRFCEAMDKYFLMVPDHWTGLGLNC
Sequence of Casein kinase I isoform gamma-3 (Homo sapiens) (Q9Y6M4 whole entry, looked up, the tested form may be a part, canonical isoform): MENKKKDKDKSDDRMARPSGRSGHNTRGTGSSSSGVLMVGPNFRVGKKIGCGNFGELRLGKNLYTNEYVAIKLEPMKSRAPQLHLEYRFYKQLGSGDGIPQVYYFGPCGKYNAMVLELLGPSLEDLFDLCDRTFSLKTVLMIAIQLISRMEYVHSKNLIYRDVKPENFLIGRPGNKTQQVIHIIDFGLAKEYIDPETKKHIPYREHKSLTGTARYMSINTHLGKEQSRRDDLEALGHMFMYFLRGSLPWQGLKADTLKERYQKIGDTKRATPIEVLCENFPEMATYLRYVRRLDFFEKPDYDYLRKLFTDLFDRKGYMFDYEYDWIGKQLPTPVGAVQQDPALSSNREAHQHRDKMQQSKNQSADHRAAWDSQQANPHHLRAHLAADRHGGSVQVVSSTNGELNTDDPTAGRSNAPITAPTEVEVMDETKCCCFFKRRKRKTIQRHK
Sequence of Serine/threonine-protein kinase Nek1 (Homo sapiens) (Q96PY6 whole entry, the tested form may be a part): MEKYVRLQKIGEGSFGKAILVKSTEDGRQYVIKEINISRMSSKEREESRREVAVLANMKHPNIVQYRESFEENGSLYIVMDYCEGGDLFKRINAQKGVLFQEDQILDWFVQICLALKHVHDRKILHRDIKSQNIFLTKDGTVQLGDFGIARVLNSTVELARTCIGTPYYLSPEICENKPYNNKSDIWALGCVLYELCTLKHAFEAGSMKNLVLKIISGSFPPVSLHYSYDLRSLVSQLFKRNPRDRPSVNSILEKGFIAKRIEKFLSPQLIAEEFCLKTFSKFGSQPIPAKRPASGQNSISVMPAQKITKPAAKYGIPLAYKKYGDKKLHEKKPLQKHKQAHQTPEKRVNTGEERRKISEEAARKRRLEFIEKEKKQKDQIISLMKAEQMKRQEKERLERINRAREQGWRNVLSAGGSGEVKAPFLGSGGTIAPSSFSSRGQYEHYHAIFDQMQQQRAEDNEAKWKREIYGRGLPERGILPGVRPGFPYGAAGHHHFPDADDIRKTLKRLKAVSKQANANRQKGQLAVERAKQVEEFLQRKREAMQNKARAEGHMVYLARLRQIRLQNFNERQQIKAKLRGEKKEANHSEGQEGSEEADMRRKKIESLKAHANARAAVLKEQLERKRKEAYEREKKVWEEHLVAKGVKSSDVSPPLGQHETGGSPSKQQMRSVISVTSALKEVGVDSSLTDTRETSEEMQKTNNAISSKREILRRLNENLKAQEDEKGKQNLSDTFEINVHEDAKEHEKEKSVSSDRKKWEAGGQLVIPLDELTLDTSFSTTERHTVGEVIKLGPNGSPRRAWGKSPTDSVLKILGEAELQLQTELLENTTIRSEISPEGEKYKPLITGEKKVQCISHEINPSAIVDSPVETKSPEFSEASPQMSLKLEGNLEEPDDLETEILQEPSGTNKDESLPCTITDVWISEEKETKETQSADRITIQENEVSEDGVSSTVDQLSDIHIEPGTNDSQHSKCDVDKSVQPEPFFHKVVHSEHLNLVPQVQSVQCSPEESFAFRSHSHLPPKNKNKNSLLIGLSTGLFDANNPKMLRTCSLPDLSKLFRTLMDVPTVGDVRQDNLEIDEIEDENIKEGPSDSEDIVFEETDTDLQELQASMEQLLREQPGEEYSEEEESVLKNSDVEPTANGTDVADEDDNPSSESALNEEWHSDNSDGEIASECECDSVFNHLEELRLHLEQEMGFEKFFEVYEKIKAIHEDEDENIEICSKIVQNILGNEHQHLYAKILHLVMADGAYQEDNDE

Structure (SMILES): COCCN[C@H]1CC[C@H](Nc2cc(-c3csc(NCC4(C#N)CCOCC4)n3)c(Cl)cn2)CC1
- half-life [1]: 1.55 h
- Activity [2]: 93%
- Activity [3]: 87%
- Activity [4]: 90%
- Activity [5]: 85%
- Activity [6]: 86%
- Activity [7]: 75%
- Activity [8]: 96%
- Activity [9]: 60%
- Activity [10]: 100%
- Activity [11]: 85%
- Activity [12]: 100%
- Activity [13]: 66%
- Activity [14]: 95%
- Activity [15]: 95%
- Activity [16]: 92%
- Activity [17]: 100%
- Activity [18]: 100%
- IC50 [19]: 4.64 µM
- IC50 [20]: 0.292 µM
- Activity [21]: 100%
